This is a sample that favours compounds with a hit; in the whole collection about 4.3% have one here.
OX1R antag-1 = human HCRTR1 antagonism; O43613; CHO/OX1R cells, Fluo-8 calcium fluorescence, orexin A; inhibition, % at 5 µM; 330,000 compounds, 0.43% hits; AID 434989;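 active = inhibition above its plate's threshold, mean inhibition of all tested compounds on the plate plus 3 SD, cut at about 37% in these data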;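 note: 0% = orexin A challenge wells and 100% = SB-334867-A antagonist wells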
TAAR1 ag = agonists of human TAAR1; Q96RJ0; 360,000 compounds, 0.99% hits; CHO RD-HGA16 TAAR1, Fluo-8 calcium fluorescence; vehicle wells 0%, saturating PEA agonist 100%; activation, % at 3 µM;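 active = activation above the mean activation of all test compounds in the run plus 3 SD, cut at about 38% in these data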
Target sequence (Q96RJ0 whole entry, looked up): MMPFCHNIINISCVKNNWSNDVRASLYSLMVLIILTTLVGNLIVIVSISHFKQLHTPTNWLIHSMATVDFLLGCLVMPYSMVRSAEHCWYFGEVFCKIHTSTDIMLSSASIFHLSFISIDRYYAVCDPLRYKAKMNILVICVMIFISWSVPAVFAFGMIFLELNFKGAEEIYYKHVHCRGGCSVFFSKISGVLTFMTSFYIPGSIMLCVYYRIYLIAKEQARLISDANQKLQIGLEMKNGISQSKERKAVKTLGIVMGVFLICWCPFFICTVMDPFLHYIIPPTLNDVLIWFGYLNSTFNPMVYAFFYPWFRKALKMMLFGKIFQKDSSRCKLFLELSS
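Test system: RD-HGA16 (CHO) cells co-expressing Gα16 and hTAAR1; dosing: one-point dosing at 3 µM (nominal); timing: 17-24 h seeding, 75 min 37 °C dye, 30 min RT; signal: kinetic Fluo-8 calcium fluorescence; read-out basis: % activation relative to PEA EC100 response; controls: DMSO and PEA EC100; replicates: n 1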
OX1R antag-2 = antagonists of human orexin 1 receptor (OX1R); OX1R-expressing cells, FRET antagonist read-out; inhibition, % at 6.6 µM; 330,000 compounds, 1.8% hits; AID 485270; in the data active = inhibition mostly above about 38%, no sharp cut-off; inactive = mostly below about 40%;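 note: 0% = agonist challenge alone and 100% = reference antagonist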
GalR3 antagonist = human GalR3 antagonism; O60755; HEK293 GalR3-CNG cAMP membrane potential fluorescence; galR3 body fused to GalR1 C-terminus; inhibition, % at 3 µM; 360,000 compounds, 0.44% hits;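 active = inhibition above the screen-wide average plus 3 SD, cut at about 13% in these data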;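 note: forskolin and galanin both at EC90 stimulate the cells; cAMP rise reported by CNG channel membrane potential dye signal; 0% = forskolin plus galanin with DMSO and 100% = forskolin alone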
Target sequence (O60755 1-299 limits assumed): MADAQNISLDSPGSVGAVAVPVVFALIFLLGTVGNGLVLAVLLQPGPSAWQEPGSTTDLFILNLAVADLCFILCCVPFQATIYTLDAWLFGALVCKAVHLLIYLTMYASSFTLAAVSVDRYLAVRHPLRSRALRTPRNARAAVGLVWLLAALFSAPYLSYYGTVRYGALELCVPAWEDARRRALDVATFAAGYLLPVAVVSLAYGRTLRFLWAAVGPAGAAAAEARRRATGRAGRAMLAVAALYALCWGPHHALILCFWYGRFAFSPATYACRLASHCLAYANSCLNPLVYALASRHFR
TAAR1 antag = antagonists of human TAAR1; Q96RJ0; CHO RD-HGA16 TAAR1, Fluo-8 calcium fluorescence, antagonist; inhibition, % at 3 µM; 360,000 compounds, 1.5% hits;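 active = inhibition above a per-plate cutoff, the mean inhibition of test compounds on that plate plus 3 SD, cut at about 49% in these data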;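 note: 0% = DMSO plus EC80 beta-PEA response and 100% = DMSO alone without agonist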
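test system = CHO RD-HGA16 cells bearing hTAAR1 | replication = singlicate | controls = DMSO-only wells and EC80 β-PEA-stimulated wells | reagent = EC80 β-phenethylamine stimulus | read-out basis = percent inhibition of PEA-evoked calcium signal, max/basal emission ratio | schedule = seeding 17-24 h prior, 75-min 37 °C, 30-min RT dye loading | signal = kinetic Fluo-8 calcium fluorescence measurement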
CHO parental Ca = signal in parental CHO cells, OX1R antagonist counter-screen | parental CHO-K1, ATP-induced calcium, Fluo-8 fluorescence | inhibition, % at 5.6 µM | 330,000 compounds, 0.63% hits | AID 463079;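 active = inhibition above that plate's mean sample inhibition plus 3 SD, cut at about 26% in these data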;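 note: 0% = ATP-challenged DMSO wells and 100% = DMSO wells without ATP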
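Material: parental CHO cells / Compound: single nominal dose of 5.6 µM per compound / Signal: Fluo-8 fluorescence / Replicates: singlicate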
TAAR1 ag conf = confirmation of human TAAR1 agonists; shares compounds with TAAR1 ag; CHO RD-HGA16 TAAR1, Fluo-8 calcium fluorescence; scaled: DMSO 0%, maximal phenethylamine 100%; activation, % at 3 µM; 2,400 compounds, 82% hits;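 active = activation above a cutoff set at the run's mean compound activation plus 3 SD, cut at about 39% in these data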
Ga16 nonsel ag = nonselective agonism, TAAR1 counter-screen. shares compounds with TAAR1 ag. CHO-Ga16 parental, Fluo-8 calcium fluorescence; normalized to maximal ATP response, DMSO zero. activation, % at 3 µM. 2,400 compounds, 50% hits. AID 651787;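 active = activation above the run cutoff, the mean activation over all tested wells plus 3 SD, cut at about 12% in these data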;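 note: 0% = DMSO wells and 100% = maximal ATP response on the peak over basal ratio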
TAAR1 desensitize = human TAAR1 agonist that also desensitizes the receptor; shares compounds with TAAR1 ag; inhibition, % at 3 µM; 2,400 compounds, 46% hits; AID 651951; CHO RD-HGA16 hTAAR1, Fluo-8 calcium, beta-PEA response inhibition;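 active = inhibition above the run cutoff, the mean inhibition of all test compounds plus 3 SD, cut at about 49% in these data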;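 note: beta-PEA stimulus applied at its EC80; loss of beta-PEA calcium signal after compound pretreatment read as receptor desensitization; 0% = DMSO with beta-PEA at EC80 and 100% = DMSO alone without agonist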
Ga16 nonsel ant = nonselective Ga16 antagonism, counter-screen; CHO-Ga16 ATP-induced calcium, Fluo-8 fluorescence; shares compounds with TAAR1 ag; inhibition, % at 3 µM; 2,400 compounds, 39% hits; AID 651952;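 active = inhibition above the plate's mean compound inhibition plus 3 SD, computed per plate, cut at about 22% in these data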;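 note: 0% = EC80 ATP with DMSO and 100% = DMSO wells without ATP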
The depositor's hits bear a star; / = not tested or not shown.

SMILES	OX1R antag-1	TAAR1 ag	OX1R antag-2	GalR3 antagonist	TAAR1 antag	CHO parental Ca	TAAR1 ag conf	Ga16 nonsel ag	TAAR1 desensitize	Ga16 nonsel ant
CC1C(c2ccccc2)OCCN1C(=S)Nc1ccc(S(=O)(=O)N2CCCCC2)cc1 (configuration not stated)	/	55*	/	-4	10	/	56*	7	34	32*
O=C(CSC1=NS(=O)(=O)c2cc(F)ccc2N1)NCCc1ccccc1	-7	101*	15	0	81*	-1	105*	1	94*	6
COc1cc2c(c(OC)c1OC)C1(CCCCC1)CC2NS(=O)(=O)C(C)C (configuration not stated)	/	92*	/	-7	49*	/	15	3	2	6
CC(=O)c1ccc(NC(=O)C2C3C=CC(C3=C(c3ccccc3)c3ccccc3)C2C(=O)O)cc1 (configuration not stated)	-8	75*	30	-4	-9	-8	102*	71*	17	3
COc1ccc2c(COC(=O)CNS(=O)(=O)c3ccc(C)c(C)c3)cc(=O)oc2c1	0	3	2	-6	5	-15	/	/	/	/
Cc1ccc(CNC(=O)OC2CC3CC2[C@H]2CCCCN2C3=O)cc1 (some centres not stated)	/	54*	/	-7	-11	/	0	0	10	13
O=C(C[n+]1ccc(-c2nnc3n2CCC3)cc1)c1ccc(Cl)c(Cl)c1	-6	2	53	2	-1	-4	/	/	/	/
CC(C)Nc1nc(NC(C)C)nc(OCCOC(=O)c2ccccc2)n1	-40	3	12	6	-3	-16	/	/	/	/
CC(C)C[C@H]1CN=C(Nc2ccccc2)N1CCCC1CCCC1	-31	57*	9	-13	2	-22	74*	36*	26	24*
CCc1ccccc1NC(=O)Nc1ccc2c(c1)OCO2	-16	64*	29	-4	43	3	2	5	3	9
COc1ccc(C(=O)NCCCC2CCCC2)cc1OC1CCN(C(C)C)CC1	/	0	/	-4	-21	/	/	/	/	/
S=C(Nc1ccc(Cl)c(Cl)c1)NC1CCN(Cc2ccccc2)CC1	96*	112*	0	-7	74*	93*	98*	57*	89*	67*
O=C1CSc2ccc(S(=O)(=O)N3CCN(c4ccccc4F)CC3)cc2N1	2	5	3	-9	5	18	/	/	/	/
COc1ccc(NC(=O)c2cc(-c3ccco3)nc3ccccc23)cc1	-28	6	23	-6	16	-13	/	/	/	/
O=C(NCc1ccc(Cl)cc1)c1cc2c(s1)CS(=O)(=O)C2	2	0	8	5	-9	-6	/	/	/	/
CCC(c1nc2ccccc2[nH]1)n1c(-c2ccnc(Cl)c2)nc2ccccc21 (configuration not stated)	/	4	/	-4	1	/	/	/	/	/
Cc1cc(C(=O)Nc2c(C)nn(Cc3ccc(Cl)cc3)c2C)no1	-16	1	20	-5	-12	-14	/	/	/	/
O=C(C1=C(O)C(=O)N(CCc2ccccc2)C1c1cccnc1)c1ccco1 (configuration not stated)	6	47*	15	3	-1	-10	59*	5	4	-3
COc1cccc(CN2CCN(Cc3cc4ccccc4[nH]3)CC2CCO)c1 (configuration not stated)	12	63*	5	-4	69*	3	70*	49*	81*	56*
COc1cccc(OCCCN2CCC(C(O)(c3ccccc3)c3ccccc3)CC2)c1	/	42*	/	-8	37	/	23	13*	13	26*
COc1ccc(CCNC(=O)CNS(=O)(=O)c2ccc(N(C)C)c([N+](=O)[O-])c2)cc1OC	-28	4	4	-7	-13	-21	/	/	/	/
O=C(NCCc1c[nH]c2ccccc12)OC1CC2CC1[C@H]1CCCCN1C2=O (some centres not stated)	/	0	/	-5	9	/	/	/	/	/
CC(C)CC(NC(=O)C(CC(C)C)NC(=O)OC(C)(C)C)C(=O)O (configuration not stated)	-14	12	5	2	-6	0	/	/	/	/
COc1ccc(S(=O)(=O)N2CCCc3nc(-c4ccc(F)cc4)ccc32)cc1	/	-2	/	-4	12	/	/	/	/	/
O=C(c1cc2ccccc2o1)N1CCN(C/C=C/c2ccccc2)CC1	-13	2	2	-1	-23	-4	/	/	/	/
SMILES	OX1R antag-1	TAAR1 ag	OX1R antag-2	GalR3 antagonist	TAAR1 antag	CHO parental Ca	TAAR1 ag conf	Ga16 nonsel ag	TAAR1 desensitize	Ga16 nonsel ant
CN1CCN(c2nc3c(c(=O)n(C)c(=O)n3C)n2Cc2cccc3ccccc23)CC1	-38	6	4	-1	-24	-15	/	/	/	/
CCCCc1cc(O)c(CCCC)c(O)c1	102*	113*	8	-5	102*	80*	130*	95*	106*	92*
CC(CCc1ccccc1)NCC#N (configuration not stated)	-4	53*	6	2	-15	-10	51*	0	8	6
O=S1(=O)CC(N2CC=CC2)CN1Cc1cn(Cc2ccc(F)cc2)nn1 (configuration not stated)	/	1	/	1	-19	/	/	/	/	/
CC1(c2ccc(OC(F)F)cc2)NC(=O)N(CC(=O)Nc2ccc(OC(F)F)cc2)C1=O (configuration not stated)	53*	103*	-5	-5	83*	36*	97*	46*	82*	56*
CC(C)(C)c1ccc(C(=O)NC(=S)NNC(=O)COc2ccccc2)cc1	-17	124*	-5	-3	67*	-12	124*	101*	100*	81*
COc1ccc(CN(CCN(C)C)c2ccccn2)cc1	-3	13	17	-6	-19	-12	/	/	/	/
O=C(Nc1cccc2ccccc12)N1CCc2ccccc2C1	-27	77*	31	1	74*	-17	78*	2	65*	8
O=C(CNCCc1ccccc1)Nc1ccc(C(=O)N2CCCCC2)cc1	-35	46*	22	-7	-1	-13	69*	2	12	9
